The nature of series [1]: Volume of distribution at steady state in Sprague-Dawley rat at 1 mg/kg, iv by LC-MS/MS analysis. It counts as ADME, organism-based. As to conditions: in vivo. Summed up:
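Male Sprague-Dawley rats (350–400 g) received the monotartrate salt in 10:10:80 DMSO/Tween 80/water at 1 mg ml⁻¹, 1 mg kg⁻¹ i.v. or 2 mg kg⁻¹ p.o. Peripheral whole blood was sampled at 5, 15 and 30 min and 1, 2, 4, 6 and 8 h after dosing.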

The nature of series [2]: AUCt in Sprague-Dawley rat at 1 mg/kg, iv by LC-MS/MS analysis. As to conditions: in vivo. It counts as ADME, organism-based. Summed up: (§1)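 Whole blood (250 μL) drawn via jugular vein cannula, n = 3. The iv route was sampled at 5, 15 and 30 min and 1, 2, 4, 8 and 24 h; the oral route at 15 and 30 min and 1, 2, 4, 8 and 24 h. LC-MS/MS quantitation.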
Series [3] can be described thus: Cmax in Sprague-Dawley rat at 5 mg/kg, po by LC-MS/MS analysis. As to conditions: in vivo. It counts as ADME, organism-based. Also on record: dose 5 mg/kg, route oral.
Series [4] is described as follows: AUCt in Sprague-Dawley rat at 5 mg/kg, po by LC-MS/MS analysis. It counts as ADME, organism-based. As to conditions: in vivo. Summed up: as §1
A short description of series [5]: Oral bioavailability in Sprague-Dawley rat at 5 mg/kg by LC-MS/MS analysis. It counts as ADME, organism-based. As to conditions: in vivo.
Series [6] can be described thus: AUCt in C57B16 mouse at 3 mg/kg, iv by LC-MS/MS analysis. As to conditions: in vivo. It counts as ADME, organism-based.
Series [7] is described as follows: Volume of distribution at steady state in C57B16 mouse at 3 mg/kg, iv by LC-MS/MS analysis. It counts as ADME, organism-based. As to conditions: in vivo.
Series [8] can be described thus: Cmax in C57B16 mouse at 10 mg/kg, po by LC-MS/MS analysis. Also on record: dose 10 mg/kg, route oral. As to conditions: in vivo. It counts as ADME, organism-based.
A short description of series [9]: AUCt in C57B16 mouse at 10 mg/kg, po by LC-MS/MS analysis. It counts as ADME, organism-based. As to conditions: in vivo.
A short description of series [10]: Oral bioavailability in C57B16 mouse at 10 mg/kg by LC-MS/MS analysis. As to conditions: in vivo. It counts as ADME, organism-based.
Series [11] in a line: Ratio of drug uptake in Sprague-Dawley rat brain to plasma at 5 mg/kg, po after 1 hr by LC-MS/MS analysis. It counts as ADME, organism-based. Summed up:
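Fasted male rats (n = 2) received the monotartrate salt orally at 5 mg kg⁻¹. Plasma, brain and CSF levels were measured 1 h after dosing, and the ratio was taken from mean values.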

Series [12] can be described thus: Solubility of the compound at pH 7.4. It counts as physicochemical. As to conditions: buffer.
The nature of series [13]: Cmax in Sprague-Dawley rat at 2 mg/kg, po by LC-MS/MS analysis. It counts as ADME, organism-based. Also on record: dose 2 mg/kg, route oral. As to conditions: in vivo. Summed up:
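Male Sprague-Dawley rats (350–400 g) given monotartrate salt as 1 mg ml⁻¹ solution in 10:10:80 DMSO/Tween 80/water, 1 mg kg⁻¹ i.v. or 2 mg kg⁻¹ p.o.; peripheral whole blood sampled at 5, 15, 30 min and 1, 2, 4, 6, 8 h; concentrations by LC-MS/MS.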

Series [14] in a line: AUC (0 to infinity) in Sprague-Dawley rat at 1 mg/kg, iv by LC-MS/MS analysis. On the set-up: dose 1 mg/kg, route intravenous, time infinity. It counts as ADME, organism-based. As to conditions: in vivo.
Series [15] is described as follows: Oral bioavailability in Sprague-Dawley rat at 2 mg/kg by LC-MS/MS analysis. It counts as ADME, organism-based. As to conditions: in vivo.
A short description of series [16]: AUC (0 to infinity) in Sprague-Dawley rat at 2 mg/kg, po by LC-MS/MS analysis. It counts as ADME, organism-based. On the set-up: dose 2 mg/kg, time infinity, route oral. As to conditions: in vivo. Summed up:
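Male Sprague-Dawley rats (350–400 g) dosed orally as the monotartrate salt, a 1 mg ml⁻¹ solution in 10:10:80 DMSO/Tween 80/water (v/v/v). Peripheral whole blood sampled at 5, 15 and 30 min and 1, 2, 4, 6 and 8 h post-dose. Concentrations measured by LC-MS/MS.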

Series [17] can be described thus: Ratio of drug uptake in C57B16 mouse brain to plasma at 10 mg/kg, ip after 30 mins by LC-MS/MS analysis. As to conditions: 0.5 h. It counts as ADME, organism-based. Summed up: (§2)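 C57Bl6 mice (n = 6) were given the monotartrate salt i.p. at 10 mg kg⁻¹ (1 mg ml⁻¹ in DMSO/Tween 80/water 1:1:8). Plasma (EDTA) and brain were taken at 30 and 120 min. Brain homogenate was precipitated with acetonitrile, levels were measured by LC-MS/MS, and values were derived by noncompartmental fitting.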

The nature of series [18]: Ratio of drug uptake in C57B16 mouse brain to plasma at 10 mg/kg, ip after 120 mins by LC-MS/MS analysis. It counts as ADME, organism-based. As to conditions: 2 h. Summed up:
as §2

As a reminder, the Vdss is a proportionality between amount in the body and measured concentration, not a real space. Lower therefore signals confinement near the circulation. Broadly, the Cmax is the highest concentration seen after dosing. Broadly, the solubility is the dissolved amount per volume that the medium holds. The low end stands for little dissolved substance, the high end for much dissolved substance. By AUC is commonly meant the area under the concentration-time curve, a measure of exposure. Read a low AUC as low exposure.

For the compound `CCc1cc(F)c2nc(N3CCC(NC4CCOCC4)CC3)c(-c3nc(C)no3)c(C)c2c1.O=C(O)C(O)C(O)C(=O)O`, the Vdss in [1] came out at 13.8 L/kg; in series [7] it was 7.72 L/kg. Also, the AUCt in series [2] stood at 153 ng·h/mL; in [4] it was 232 ng·h/mL; in series [6], 725 ng·h/mL; in series [9] it was 265 ng·h/mL. Moreover, the Cmax in series [3] was found to be 39.1 ng/mL; in series [8], 80.9 ng/mL. In addition, the F is 30.2% in series [5] and 12% in series [10]. In series [11], the BPR is recorded as 2.2. In addition, the solubility in series [12] was found to be 74 µM.

In [13], `Cc1ccc2nc(N3CCC(NC4CCOCC4)CC3)c(-c3nc(C)no3)cc2c1.O=C(O)C(O)C(O)C(=O)O` yielded a Cmax of 110.16 ng/mL. Further, in series [1], the Vdss came out at 12.95 L/kg. For the same compound, the AUC worked out at 12740 ng·min/mL in series [14] and 1705 ng·min/mL in series [16]. In series [15], this compound displayed an F of 20%. For the same compound, the results for the BPR in [17] and in [18] were 2.9 and 3.8, respectively.

For the origin of these results see ChEMBL document CHEMBL4422661, “Design and Synthesis of a Novel and Selective Kappa Opioid Receptor (KOR) Antagonist (BTRX-335140)” (J Med Chem, 2019).
